Measurements as given in ChEMBL document CHEMBL1158524, “Synthesis and SAR of novel imidazoles as potent and selective cannabinoid CB2 receptor antagonists with high binding efficiencies” (Bioorg Med Chem Lett, 2010).

Experiments:
Cannabinoid receptor 1 = Cannabinoid receptor 1 (Homo sapiens, UniProt P21554); assay: Displacement of [3H]CP-55940 from human CB1 receptor expressed in CHO cells; type: cell-based
Procedure, shortened: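 CHO cells stably transfected with human CB1 receptor. Values are the mean of at least three independent experiments.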

Cannabinoid receptor 2 [1] = molecular target: T1, Cannabinoid receptor 2 (Homo sapiens, UniProt P34972); assay: Displacement of [3H]CP-55940 from human CB2 receptor expressed in CHO cells; type: cell-based
T1 sequence (P34972 whole entry): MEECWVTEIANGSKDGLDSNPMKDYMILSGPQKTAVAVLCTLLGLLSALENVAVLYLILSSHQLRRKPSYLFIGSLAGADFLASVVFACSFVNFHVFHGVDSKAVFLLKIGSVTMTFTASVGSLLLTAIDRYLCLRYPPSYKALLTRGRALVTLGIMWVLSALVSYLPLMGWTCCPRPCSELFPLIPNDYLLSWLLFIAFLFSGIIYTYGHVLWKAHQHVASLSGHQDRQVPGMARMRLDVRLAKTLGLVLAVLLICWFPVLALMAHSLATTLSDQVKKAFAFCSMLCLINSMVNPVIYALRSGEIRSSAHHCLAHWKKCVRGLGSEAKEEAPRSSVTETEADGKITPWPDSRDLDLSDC
Procedure, shortened: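 CHO cells stably transfected with human CB2 receptor. Values are the mean of at least three independent experiments.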

Homo sapiens = species on record: Homo sapiens; assay: Selectivity ratio of Ki for human CB1 to Ki for human CB2
Cannabinoid receptor 2 [2] = molecular target: T1, Cannabinoid receptor 2; assay: Antagonist activity at human CB2 receptor assessed as inhibition of forskolin-stimulated cAMP accumulation in presence of JWH133; type: functional; conditions: read-out: pA2 (converted)
Procedure, shortened: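 Human CB2 cAMP accumulation assay measuring dose-dependent antagonism of the CB2-selective agonist JWH133, expressed as pA2 ± error. Incubation was 20 min, or 4 h for some compounds. Based on at least three independent experiments.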

Cannabinoid receptor 2 [3] = molecular target: T1, Cannabinoid receptor 2; assay: Inverse agonist activity at human CB2 receptor assessed as stimulation of cAMP accumulation after 20 mins
Cannabinoid receptor 2 [4] = molecular target: T1, Cannabinoid receptor 2; assay: Inverse agonist activity at human CB2 receptor assessed as inhibition of forskolin-stimulated cAMP accumulation after 4 hrs; type: functional
Procedure, shortened: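 Functional human CB2 cAMP accumulation assay with the incubation extended to 4 h. Inverse agonism read out as pEC50. Values are the mean of at least three independent experiments.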

Chain of Cannabinoid receptor 1 (P21554 whole entry): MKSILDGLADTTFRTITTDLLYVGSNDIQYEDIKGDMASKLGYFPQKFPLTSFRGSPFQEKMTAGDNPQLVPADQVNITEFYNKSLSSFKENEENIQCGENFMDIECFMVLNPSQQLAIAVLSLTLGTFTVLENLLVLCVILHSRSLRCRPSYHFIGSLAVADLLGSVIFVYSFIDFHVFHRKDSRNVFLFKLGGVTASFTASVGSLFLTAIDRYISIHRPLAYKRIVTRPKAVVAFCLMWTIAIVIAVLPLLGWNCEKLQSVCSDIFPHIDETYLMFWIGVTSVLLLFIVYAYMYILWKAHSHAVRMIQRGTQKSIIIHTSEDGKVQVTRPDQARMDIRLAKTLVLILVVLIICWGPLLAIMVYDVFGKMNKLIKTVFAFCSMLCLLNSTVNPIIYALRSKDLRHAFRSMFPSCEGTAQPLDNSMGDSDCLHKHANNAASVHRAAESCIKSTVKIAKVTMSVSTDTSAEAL

## Cc1nc(C(=O)NC23CC4CC(CC(C4)C2)C3)c(Br)n1-c1ccccc1
Cannabinoid receptor 1
  Ki: > 10000 nM
Cannabinoid receptor 2 [1]
  Ki: 8.4 nM
Homo sapiens
  Ratio: > 1190

## O=C(NC12CC3CC(CC(C3)C1)C2)c1nc(Cl)n(-c2ccccc2)c1Cl
Cannabinoid receptor 1
  Ki: > 1000 nM
Cannabinoid receptor 2 [2]
  Kb: 7.94 nM
Cannabinoid receptor 2 [1]
  Ki: 50 nM
Homo sapiens
  Ratio: > 20
Cannabinoid receptor 2 [3]
  EC50: 79.4 nM

## C[C@H](NS(C)(=O)=O)c1ccc(S(=O)(=O)c2ccc(Cl)cc2S(=O)(=O)c2ccccc2F)cc1
Cannabinoid receptor 1
  Ki: 3540 nM
Cannabinoid receptor 2 [2]
  Kb: 1 nM
Cannabinoid receptor 2 [1]
  Ki: 0.8 nM
Homo sapiens
  Ratio: 4420
Cannabinoid receptor 2 [3]
  EC50: 7.94 nM
Cannabinoid receptor 2 [4]
  EC50: 5.01 nM

## CSc1c(C(=O)NC23CC4CC(CC(C4)C2)C3)nc(C)n1-c1ccccc1
Cannabinoid receptor 1
  Ki: > 10000 nM
Cannabinoid receptor 2 [1]
  Ki: 10 nM
Homo sapiens
  Ratio: > 1000
Cannabinoid receptor 2 [3]
  EC50: 6.31 nM

## Cc1nc(C(=O)NC23CC4CC(CC(C4)C2)C3)c(C)n1-c1ccccc1
Cannabinoid receptor 1
  Ki: 4890 nM
Cannabinoid receptor 2 [2]
  Kb: 1.58 nM
Cannabinoid receptor 2 [1]
  Ki: 2.7 nM
Homo sapiens
  Ratio: 1810
Cannabinoid receptor 2 [3]
  EC50: 0.794 nM
Cannabinoid receptor 2 [4]
  EC50: 0.794 nM

## CCCCCOc1c(OC)ccc2cc(C(=O)NCc3ccc4c(c3)OCO4)c(=O)[nH]c12
Cannabinoid receptor 1
  Ki: 3920 nM

## CCCCc1c(C(=O)NC23CC4CC(CC(C4)C2)C3)nc(C)n1-c1ccccc1
Cannabinoid receptor 1
  Ki: 2000 nM
Cannabinoid receptor 2 [1]
  Ki: 9.8 nM
Homo sapiens
  Ratio: > 102
Cannabinoid receptor 2 [3]
  EC50: 5.01 nM

## CCc1nc(C(=O)NC23CC4CC(CC(C4)C2)C3)c(C)n1-c1ccccc1
Cannabinoid receptor 1
  Ki: 4150 nM
Cannabinoid receptor 2 [2]
  Kb: 5.01 nM
Cannabinoid receptor 2 [1]
  Ki: 1.6 nM
Homo sapiens
  Ratio: 2600
Cannabinoid receptor 2 [3]
  EC50: 1.58 nM

## Cc1nc(C(=O)NC23CC4CC(CC(C4)C2)C3)c(Cl)n1-c1ccccc1
Cannabinoid receptor 1
  Ki: > 10000 nM
Cannabinoid receptor 2 [1]
  Ki: 23.8 nM
Homo sapiens
  Ratio: > 420
Cannabinoid receptor 2 [3]
  EC50: 63.1 nM

## Cc1nc(C(=O)NCc2ccccc2C(F)(F)F)c(C)n1-c1ccccc1
Cannabinoid receptor 1
  Ki: 1420 nM
Cannabinoid receptor 2 [1]
  Ki: 3.5 nM
Homo sapiens
  Ratio: 406
Cannabinoid receptor 2 [3]
  EC50: 0.2 nM

## CCc1nc(C(=O)NC23CC4CC(CC(C4)C2)C3)cn1-c1ccccc1
Cannabinoid receptor 1
  Ki: > 1000 nM
Cannabinoid receptor 2 [1]
  Ki: 12.7 nM
Homo sapiens
  Ratio: > 79
Cannabinoid receptor 2 [3]
  EC50: 12.6 nM
Cannabinoid receptor 2 [4]
  EC50: 6.31 nM

## Cc1nc(C(=O)NC23CC4CC(CC(C4)C2)C3)c(C)n1C1CCCCC1
Cannabinoid receptor 1
  Ki: > 10000 nM
Cannabinoid receptor 2 [1]
  Ki: 20 nM
Homo sapiens
  Ratio: > 500
Cannabinoid receptor 2 [3]
  EC50: 126 nM

## Cc1nc(C(=O)NC2C3CC4CC(C3)C2C4)c(C)n1-c1ccccc1 (stereo not drawn)
Cannabinoid receptor 1
  Ki: 5440 nM
Cannabinoid receptor 2 [1]
  Ki: 9.7 nM
Homo sapiens
  Ratio: 561
Cannabinoid receptor 2 [3]
  EC50: 7.94 nM

## CCc1c(C(=O)NC23CC4CC(CC(C4)C2)C3)nc(C)n1-c1ccccc1
Cannabinoid receptor 1
  Ki: > 10000 nM
Cannabinoid receptor 2 [2]
  Kb: 1 nM
Cannabinoid receptor 2 [1]
  Ki: 1.03 nM
Homo sapiens
  Ratio: > 9710
Cannabinoid receptor 2 [3]
  EC50: 20 nM
Cannabinoid receptor 2 [4]
  EC50: 0.251 nM

## Cc1c(C(=O)NC[C@H]2C[C@@H]3C[C@H](C2)C3(C)C)ncn1-c1ccccc1
Cannabinoid receptor 1
  Ki: > 10000 nM
Cannabinoid receptor 2 [1]
  Ki: 175 nM
Homo sapiens
  Ratio: > 57
Cannabinoid receptor 2 [3]
  EC50: 158 nM

## Cc1nc(C(=O)NC2C3CC4CC(C3)CC2C4)c(C)n1-c1ccccc1 (stereo not drawn)
Cannabinoid receptor 1
  Ki: 3010 nM
Cannabinoid receptor 2 [1]
  Ki: 13.8 nM
Homo sapiens
  Ratio: 218
Cannabinoid receptor 2 [3]
  EC50: 6.31 nM

## Cc1nc(C(=O)NC[C@H]2C[C@@H]3C[C@H](C2)C3(C)C)c(C)n1-c1ccccc1
Cannabinoid receptor 1
  Ki: 3990 nM
Cannabinoid receptor 2 [1]
  Ki: 20 nM
Homo sapiens
  Ratio: 200
Cannabinoid receptor 2 [3]
  EC50: 31.6 nM
